What all share (type): biochemical
Experiment [1] addresses T1, hGOAT (Homo sapiens, UniProt Q96T53).
T1 sequence (Q96T53 1-435): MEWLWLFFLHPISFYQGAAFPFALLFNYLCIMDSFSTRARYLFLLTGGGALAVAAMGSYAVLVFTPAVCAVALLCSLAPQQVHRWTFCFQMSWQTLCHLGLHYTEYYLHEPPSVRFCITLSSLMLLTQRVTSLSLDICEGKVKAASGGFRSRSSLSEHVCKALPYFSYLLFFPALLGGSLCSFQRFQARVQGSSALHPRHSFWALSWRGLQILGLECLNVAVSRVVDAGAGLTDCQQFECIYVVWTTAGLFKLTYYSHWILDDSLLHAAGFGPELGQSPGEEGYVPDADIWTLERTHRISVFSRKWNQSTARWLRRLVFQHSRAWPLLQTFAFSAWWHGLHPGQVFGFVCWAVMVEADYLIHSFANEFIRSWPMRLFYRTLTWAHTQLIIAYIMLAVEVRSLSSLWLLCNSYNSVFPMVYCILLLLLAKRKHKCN
As to the kind of experiment: in vitro hGOAT octanoylation activity assay. The gist of the method:
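hGOAT was expressed in Sf9 cell membrane fractions, homogenized by needle, and ~100 μg membrane protein was preincubated 30 min at room temperature with 1 μM MAFP and test compound or vehicle (DMSO or ethanol) in 50 mM HEPES pH 7.0. Reactions were started with 500 μM octanoyl-CoA and 1.5 μM acrylodan-labeled peptide, run 3 h at room temperature in the dark, acid/isopropanol-stopped, TCA-clarified and analysed by reverse-phase HPLC. Percent activity was taken as octanoylated/total peptide fluorescence relative to vehicle, from three independent determinations.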

For experiment [2], the target named is T1, hGOAT. As to the kind of experiment: inhibitor reversibility. Conditions: pretreatment at 3 x IC50, 10-fold dilution. The gist of the method: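 Undiluted homogenised Sf9 membrane containing hGOAT (~7 μg/μL protein) was preincubated 30 min at RT with 10 μM MAFP and inhibitor or vehicle (DMSO or ethanol). It was then diluted 10-fold into 50 mM HEPES pH 7.0 with 500 μM octanoyl CoA, 1.5 μM GSSFLC-acrylodan, and either vehicle or inhibitor at the same final level as in preincubation. Reactions ran 3 h at RT in the dark, followed by RP-HPLC quantitation of octanoylated peptide.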

In the next experiment the target is T2, mGOAT (Mus musculus, UniProt P0C7A3).
T2 sequence (P0C7A3 1-435): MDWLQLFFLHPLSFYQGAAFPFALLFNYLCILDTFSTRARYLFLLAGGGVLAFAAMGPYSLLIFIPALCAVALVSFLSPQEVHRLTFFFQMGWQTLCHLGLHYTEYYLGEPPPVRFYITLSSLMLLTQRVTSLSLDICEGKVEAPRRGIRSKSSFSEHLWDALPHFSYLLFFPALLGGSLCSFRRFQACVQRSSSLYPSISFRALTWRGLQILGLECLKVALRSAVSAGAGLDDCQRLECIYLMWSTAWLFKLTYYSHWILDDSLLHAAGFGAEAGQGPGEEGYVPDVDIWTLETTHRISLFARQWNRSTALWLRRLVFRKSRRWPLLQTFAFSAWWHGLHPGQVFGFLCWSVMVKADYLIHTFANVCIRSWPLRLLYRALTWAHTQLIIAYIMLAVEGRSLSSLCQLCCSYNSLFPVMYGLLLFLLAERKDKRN
As to the kind of experiment: in vitro mGOAT octanoylation activity assay. Conditions: side-by-side assay, mGOAT IC50 higher than hGOAT. An outline of the steps: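 mGOAT and hGOAT were expressed in Sf9 insect-cell membrane fractions, which were thawed on ice and homogenised through an 18-gauge needle. About 100 μg membrane protein was preincubated 30 min at room temperature with 1 μM MAFP plus inhibitor or vehicle (DMSO or ethanol) in 50 mM HEPES pH 7.0.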

In experiment [3] the target is T1, hGOAT. As to the kind of experiment: inhibitor time dependence with hGOAT. Conditions: preincubation 5-60 min, 10 min reaction, 30 μM CDDO-EA. The gist of the method:
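hGOAT Sf9 membranes (~100 μg protein) were first preincubated 30 min at RT with 1 μM MAFP in 50 mM HEPES pH 7.0. Inhibitor or vehicle was then added for 5, 10, 30 or 60 min before starting with 500 μM octanoyl CoA and 1.5 μM GSSFLC-acrylodan. The reaction ran only 10 min at RT in the dark, then was stopped and analysed by RP-HPLC. % activity versus vehicle and IC50 were derived per preincubation time; minimum of three measurements.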

“Also recorded” adds a separate entry of the source. Where two headings read alike, the source gives them in different places.

In the case of `CC1(C)CC[C@]2(C(=O)O)CC[C@]3(C)[C@H](C(=O)C=C4[C@@]5(C)C=C(C#N)C(=O)C(C)(C)[C@@H]5CC[C@]43C)[C@@H]2C1` [Compound 5], the “inhibition of hGOAT activity” value on hGOAT [1] was “lack of inhibition”.
For the compound `CCN1C(=O)C=CC1=O` [NEM, N-ethylmaleimide], on hGOAT [2], the “reversibility of hGOAT inhibition” value is “irreversible hGOAT inhibition”. Moreover, on hGOAT [1], the “inhibition of hGOAT activity” value was “efficiently inhibits hGOAT”.
`COC(=O)[C@]12CCC(C)(C)C[C@H]1[C@H]1C(=O)C=C3[C@@]4(C)C=C(C#N)C(=O)C(C)(C)[C@@H]4CC[C@@]3(C)[C@]1(C)CC2` [Compound 2, methyl 2-cyano-3,12-dioxooleana-1,9(11)dien-28-oate]: the “inhibition of hGOAT activity” value against hGOAT [1] was “exhibits inhibitory activity against hGOAT; also recorded: most potent inhibition of hGOAT”.
On the same count and under the same terms, to `C[C@]12CC[C@@H]3c4ccc(O)cc4CC[C@H]3[C@@H]1CCC2=O` [Compound 15, estrone] belongs “lack of hGOAT inhibition”.
As to `CCNC(=O)[C@]12CCC(C)(C)C[C@H]1[C@H]1C(=O)C=C3[C@@]4(C)C=C(C#N)C(=O)C(C)(C)[C@@H]4CC[C@@]3(C)[C@]1(C)CC2` [Compound 3], at mGOAT, the “IC50 against mGOAT relative to hGOAT” value is ~ 8 fold. In addition, the “reversibility of hGOAT inhibition” value on hGOAT [2] was “reversible hGOAT inhibition”. The “time dependence of hGOAT inhibition” value at hGOAT [3] is listed as “time-dependent inhibition”. Besides, the “inhibition of hGOAT activity” value at hGOAT [1] is “most potent inhibition of hGOAT”.
Turning to `C[C@H]1[C@H](C)CC[C@]2(C(=O)O)CC[C@]3(C)C(=CC[C@@H]4[C@@]5(C)CC[C@H](O)C(C)(C)[C@@H]5CC[C@]43C)[C@H]12` [Compound 6, ursolic acid], at hGOAT [1] (at concentrations up to 100 μM), the “inhibition of hGOAT activity” value is given as “negligible inhibition”.
The same measure, in the same setting: to `CC1(C)CC[C@]2(C(=O)O)CC[C@]3(C)C(=CC[C@@H]4[C@@]5(C)CC[C@H](O)C(C)(C)[C@@H]5CC[C@]43C)[C@@H]2C1` [Compound 7, oleanic acid] belongs “negligible inhibition”.
For the compound `O=C1C=CCCC1` [Compound 18, cyclohexenone], the “inhibition of hGOAT activity” value against hGOAT [1] (at concentrations up to 1 mM) was “does not inhibit hGOAT activity”.
Regarding [Dap^3]octanoyl-ghrelin (1-5)-NH2, at hGOAT [2], the “reversibility of hGOAT inhibition” value is given as “reversible inhibition”.
With `CC1(C)CC[C@]2(C)CC=C3[C@]4(C)CC[C@H]5C(C)(C)[C@@H](O)CC[C@]5(C)[C@H]4CC[C@@]3(C)[C@@H]2C1` [Compound 8, taraxerol], on hGOAT [1] (at concentrations up to 100 μM), the “inhibition of hGOAT activity” value is reported as “fails to inhibit”.

The record behind these values is publication PMC5319884 (Biochemistry, 2017).
